The results in this text go back to ChEMBL document CHEMBL1134682, “A novel series of 2,6,7-substituted 2,3-dihydro-1,4-benzodioxin and 2,6,7-substituted 1,4-benzodioxin derivatives as lipid peroxidation inhibitors. Structure-activity relationships for high inhibition of human low-density lipoprotein peroxidation” (J Med Chem, 2001).

The structures appear in SMILES notation. The source made the active and inactive calls. The calls are words filed in the database; no cut-off is given here.

For experiment [1], the species on record is Homo sapiens. Nature of the experiment: Tested for the activity ratio versus probucol. The class given is functional. Summed up:
(§1)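 Human LDL was isolated by ultracentrifugation (1.019 < d < 1.063) from pooled EDTA (0.04%) plasma of healthy normolipidemic donors. Oxidation was driven by Cu²⁺ for 3 h at 37 °C, with compounds in DMSO added just before. TBARS was read by the Yagi method as MDA equivalents. Ten concentrations from 10⁻⁷ to 10⁻³ M were run in duplicate, with IC50 by linear regression. A ratio versus probucol corrected for LDL batch.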

Experiment [2] is filed under the species Homo sapiens. Kind of experiment: Concentration inhibiting 50% of the copper induced lipid peroxidation determined using the thiobarbituric acid reactive substance and expressed as an MDA equivalent. Format: functional. The method in brief:
as §1

The subject of experiment [3] is Mus musculus. Nature of the experiment: Compound was tested for the time before the first gasps after ip administration of 20 mg/kg in hypoxia test. Format: functional. The settings on record: route intraperitoneal. Summed up:
(§2)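 Male Swiss CD1 mice (25–30 g) were housed 1 week at 20–22 °C, 55% humidity, 12/12 light cycle. Compound was given ip 30 min before placing each mouse in a small box flushed with 96% N₂/4% O₂ at 12 L/min. Read-out was the time until the first gasps. Vincamine was the reference.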

Experiment [4] relates to Mus musculus. Kind of experiment: Compound was tested for the time before the first gasps after ip administration of 1 mg/kg in hypoxia test. The class given is functional. Particulars: route intraperitoneal. Summed up:
as §2

Experiment [5] deals with Mus musculus. Kind of experiment: Compound was tested for change in the total cholesterol after (po) administration of 100 mg/kg in mice. Format: functional. Summed up:
(§3)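 Groups of six mice were made hypercholesterolaemic by a high-cholesterol, cholic-acid diet for 7 days. Compound was dosed po, half on day 6 and half on day 7, then mice were fasted overnight without food or water. Serum total cholesterol and heparin-precipitated LDL-VLDL were compared with hypercholesterolaemic controls.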

The species named for experiment [6] is Rattus norvegicus. Nature of the experiment: Inhibitory concentration against KCl induced rat thoracic aorta contraction. Format: functional. Summed up:
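Isolated rat aorta was contracted with hyperpotassic KCl (60 mM). Inhibition of contraction was measured over eight increasing concentrations (10⁻⁸ to 3 × 10⁻⁵ M), each in duplicate, on two preparations. IC50 came from the concentration–response curve by linear regression.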

Experiment [7] deals with Mus musculus. Kind of experiment: Compound was tested for change in the LDL-VLDL fraction after (po) administration of 100 mg/kg in mice. Format: functional. The method in brief:
as §3

For experiment [8], the system named is Mus musculus. Nature of the experiment: Compound was tested for the time before the first gasps after ip administration of 2.5 mg/kg in hypoxia test. The class given is functional. Particulars: route intraperitoneal. Summed up: as §2
The subject of experiment [9] is Mus musculus. Nature of the experiment: Compound was tested for change in the total cholesterol after (po) administration of 300 mg/kg in mice. Format: functional. The method in brief: as §3
The subject of experiment [10] is Mus musculus. Nature of the experiment: Compound was tested for change in the LDL-VLDL fraction after (po) administration of 300 mg/kg in mice. Format: functional. Summed up:
as §3

The species named for experiment [11] is Homo sapiens. Nature of the experiment: Concentration inhibiting 50% of the copper induced lipid peroxidation determined using th e thiobarbituric acid reactive substance and expressed as an MDA equivalent; Peroxidant. Format: functional. The method in brief: as §1
For experiment [12], the species on record is Homo sapiens. Nature of the experiment: Compound was tested for the activity ratio versus probucol. Format: functional. Summed up: as §1
For experiment [13], the species on record is Homo sapiens. Kind of experiment: Concentration inhibiting 50% of the copper induced lipid peroxidation determined using th e thiobarbituric acid reactive substance and expressed as an MDA equivalent. Format: functional. Summed up:
as §1

Experiment [14] deals with Mus musculus. Kind of experiment: Compound was tested for the time before the first gasps after ip administration of 2.5 mg/kg in hypoxia test; inactive. Format: functional, organism-based. The arrangement: dose 2.5 mg/kg. The method in brief: as §2

In general, IC50 refers to the concentration that inhibits the measured activity by half. Turning to `Oc1ccc2c(c1)OC=C(C(=S)N1CCN(C(c3ccc(F)cc3)c3ccc(F)cc3)CC1)O2`, the Ratio in experiment [1] turned out to be 0.5. For the same molecule, the IC50 in [2] is 9 µM.
For the molecule `Oc1ccc2c(c1)OC=C(CN1CCN(C(c3ccc(F)cc3)c3ccc(F)cc3)CC1)O2`, the Ratio in [1] is 5. For the same molecule, the Time in experiment [3] was 60 s; in [4], 78 s; in experiment [8] it was 65 s. Further, the Change in experiment [5] is recorded as -33%; in experiment [7], -35%; in experiment [9], -48%; in experiment [10], -52%. The IC50 in [6] was 0.57 µM; in experiment [2], 1 µM.
Regarding `O=C(C1=COc2cc(O)ccc2O1)N1CCN(C(c2ccc(F)cc2)c2ccc(F)cc2)CC1`, the Ratio in experiment [1] is reported as above 45. The Time in [3] came out at 67 s; in experiment [4], 55 s; in experiment [8], 108 s. The IC50 was 0.56 µM in experiment [6] and below 0.1 µM in experiment [2]. In addition, in experiment [9], the Change was -7%.
`Oc1ccc2c(c1)OC=C(CN1CCC(=C(c3ccc(F)cc3)c3ccc(F)cc3)CC1)O2`: the Ratio in [1] is above 45. In experiment [2], the IC50 was below 0.1 µM.
For the molecule `O=C(Oc1ccc2c(c1)OC=C(C(=O)N1CCN(C(c3ccc(F)cc3)c3ccc(F)cc3)CC1)O2)c1cccnc1`, the IC50 result in experiment [11] is “Peroxidant”.
For `O=C(Nc1ccccc1)C1=COc2ccc(O)cc2O1`, the Ratio in experiment [12] stood at 4. In addition, the half-maximal inhibitory concentration (IC50) in experiment [13] is 0.5 µM.
Turning to `Nc1ccc2c(c1)OC=C(C(=O)N1CCN(C(c3ccc(F)cc3)c3ccc(F)cc3)CC1)O2`, in experiment [1], the Ratio was determined as 0.1. Moreover, in experiment [2], the half-inhibitory concentration (IC50) was determined as 35 µM.
The corresponding values for `COc1ccc2c(c1)OC=C(C(=O)N1CCN(C(c3ccc(F)cc3)c3ccc(F)cc3)CC1)O2` are below 0.005 and above 100 µM.
As to `O=C(C1=COc2ccccc2O1)N1CCN(C(c2ccc(F)cc2)c2ccc(F)cc2)CC1`, the IC50 in experiment [6] amounted to 1.8 µM.
As to `O=C(C1COc2cc(O)ccc2O1)N1CCN(C(c2ccc(F)cc2)c2ccc(F)cc2)CC1` (configuration not stated), the Ratio in [1] is recorded as 1.7. Further, the half-maximal inhibitory concentration (IC50) in [6] and in experiment [2] was 3 µM throughout.
For the molecule `CC[C@]12CCCN3CCc4c(n(c5ccccc45)[C@@](O)(C(=O)OC)C1)[C@@H]32` [VINCAMINE], in experiment [14], the IA entry is “inactive”. The same molecule displayed a Time in experiment [3] of 147 s.
For `O=C(C1COc2ccc(O)cc2O1)N1CCN(C(c2ccc(F)cc2)c2ccc(F)cc2)CC1` (configuration not stated), the Ratio in experiment [1] was found to be 10. For the same molecule, the IC50 in experiment [6] stood at 2.2 µM; in experiment [2] it was 0.2 µM.
As for `O=C(C1=COc2ccc(O)cc2O1)N1CCN(C(c2ccc(F)cc2)c2ccc(F)cc2)CC1`, the Ratio in experiment [1] turned out to be 2.9. Further, the IC50 in [2] was 0.7 µM.
In the same order, the values of `CCCCN(C(=O)C1=COc2cc(O)ccc2O1)c1ccccc1` are 2 and 1 µM.
The corresponding values for `COc1ccc(CN2CCN(C(=O)C3COc4ccc(O)cc4O3)CC2)c(OC)c1OC` (configuration not stated) are 3 and 1.7 µM.
In the same order, the values of `COc1ccc(CN2CCN(C(=O)C3=COc4ccc(O)cc4O3)CC2)c(OC)c1OC` are 1.7 and 3 µM.
For `CC(C)(Oc1ccc(CCNC(=O)c2ccc(Cl)cc2)cc1)C(=O)O` [BEZAFIBRATE], the Change in [5] is given as -25%; in experiment [7] it was -20%.
Take `CC(C)(C)c1cc2c(cc1O)OC=C(C(=O)N1CCN(C(c3ccc(F)cc3)c3ccc(F)cc3)CC1)O2`: the Ratio in experiment [1] was 5. The IC50 in experiment [6] was found to be 3.1 µM; in experiment [2], 1 µM.
For `O=C(C1=COc2cc(O)ccc2O1)N1CCC(=C(c2ccc(F)cc2)c2ccc(F)cc2)CC1`, the Ratio in experiment [1] is recorded as 2. Further, in experiment [2], the 50% inhibitory concentration (IC50) was found to be 0.5 µM.
The corresponding values for `CCCCN(C(=O)C1=COc2cc(O)c(C(C)(C)C)cc2O1)c1ccccc1` are 5 and 0.2 µM.
As for `Fc1ccc(C(c2ccc(F)cc2)N2CCN(C/C=C/c3ccccc3)CC2)cc1` [FLUNARIZINE], the IC50 in experiment [6] was found to be 0.27 µM.
`CCCCN(C(=O)C1=COc2ccc(O)cc2O1)c1ccccc1`: the Ratio in experiment [1] is listed as 2. Also, the IC50 in [2] worked out at 0.4 µM.
